Structures are written as SMILES.

The subject of test [1] is Echinochloa crus-galli. Kind of test: Herbicidal activity against Echinochloa crus-galli (barnyard grass) assessed as growth inhibition at 10 ug/ml. In kind it is functional. Conditions: read-out: GI. In a few lines:
(§1)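 Compounds formulated as 10 g/L emulsified concentrates (DMSO solvent, Tween-80 emulsifier), diluted in water and applied to pot-grown plants in a greenhouse (23 ± 1 °C, 60 ± 5% RH, 8 h/day photoperiod). Distilled water and 2,4-D serve as references. Shoot height, root length and fresh weight are measured per cup. Percent inhibition is taken relative to water; mean of three repeats.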

The subject of test [2] is Brassica rapa subsp. oleifera. Kind of test: Herbicidal activity against Brassica rapa subsp. oleifera assessed as growth inhibition at 10 ug/ml. The format is functional. The following applies: read-out: GI. Put shortly:
as §1

The test system of test [3] is Echinochloa crus-galli. The test can be described thus: Herbicidal activity against Echinochloa crus-galli (barnyard grass) assessed as growth inhibition at 100 ug/ml. Conditions: read-out: GI. The format is functional. In a few lines:
as §1

Test [4] relates to Brassica rapa subsp. oleifera. The test can be described thus: Herbicidal activity against Brassica rapa subsp. oleifera assessed as growth inhibition at 100 ug/ml. In kind it is functional. Conditions: read-out: GI. Put shortly:
as §1

Test [5] concerns Brassica rapa subsp. oleifera. The test can be described thus: Herbicidal activity against Brassica rapa subsp. oleifera. The format is functional, organism-based. In a few lines:
as §1

The test system of test [6] is Echinochloa crus-galli. Kind of test: Herbicidal activity against Echinochloa crus-galli (barnyard grass). In kind it is functional, organism-based. Put shortly: as §1

For the molecule `O=C(N/N=C\Nc1ccc(C(F)(F)F)cc1)c1cc2c(cn1)[nH]c1ccccc12`, the inhibition of growth at 10 µg/mL was 0% with Echinochloa crus-galli [1] and 7.52% in test [2]. In addition, the figures for the inhibition of growth at 100 µg/mL (in the test with Echinochloa crus-galli [3]; in test [4]) were 0% and 23.7%, respectively.
With `O=C(N/N=C\c1ccc(C(F)(F)F)cc1)c1cc2c([nH]c3ccccc32)c(-c2ccc(Cl)cc2)n1`, the inhibition of growth at 10 µg/mL in the test on Echinochloa crus-galli [1] was 24.1%; in test [2], 66.9%. Also, the inhibition of growth at 100 µg/mL with Echinochloa crus-galli [3] turned out to be 57.9%; in test [4] it was 93.7%.
The corresponding values for `O=C(N/N=C\c1ccccc1)c1cc2c([nH]c3ccccc32)c(-c2ccc(C(F)(F)F)cc2)n1` are 19.4%, 27.1%, 31.2% and 82.3%.
Taken in the same sequence, the figures for `Cc1n[nH]c(Cl)c1/C=N\NC(=O)c1cc2c(cn1)[nH]c1ccccc12` were 6.34%, 32.2%, 28.1% and 90.8%.
For `O=C(N/N=C\c1ccccc1)c1cc2c([nH]c3ccccc32)c(-c2ccccc2)n1`, the inhibition of growth at 10 µg/mL with Echinochloa crus-galli [1] stood at 30.4%; in test [2], 62.1%. Besides, the inhibition of growth at 100 µg/mL worked out at 73.9% in the test with Echinochloa crus-galli [3] and 100% in test [4]. For the same molecule, the EC50 (in test [5]; in the test on Echinochloa crus-galli [6]) was 4.83 µM in each case.
As to `O=C(N/N=C\c1ccccc1)c1cc2c(cn1)[nH]c1ccccc12`, the inhibition of growth at 10 µg/mL in the test with Echinochloa crus-galli [1] was determined as 11.8%; in test [2], 18.1%. The inhibition of growth at 100 µg/mL in the test on Echinochloa crus-galli [3] is 35.9%; in test [4], 55.6%.
Taken in the same sequence, the figures for `O=C(N/N=C\c1ccccc1)C1Cc2c([nH]c3ccccc23)CN1` (stereo not drawn) were 0%, 3.75%, 15% and 25.3%.
Taken in the same sequence, the figures for `O=C(N/N=C\c1ccccc1)c1cc2c([nH]c3ccccc32)c(-c2ccc(Cl)cc2)n1` were 16.7%, 67%, 43.7% and 91.7%.
Turning to `COc1ccc(/C=N\NC(=O)C2Cc3c([nH]c4ccccc34)CN2)cc1` (stereo not drawn), the inhibition of growth at 10 µg/mL in the test on Echinochloa crus-galli [1] was 0%; in test [2], 8.69%. For the same molecule, the inhibition of growth at 100 µg/mL in the test with Echinochloa crus-galli [3] came to 8.62%; in test [4] it was 37.1%.
As for `COc1cc(OC)c(/C=N\NC(=O)c2cc3c(cn2)[nH]c2ccccc23)c(OC)c1`, the results for the inhibition of growth at 10 µg/mL (in the test with Echinochloa crus-galli [1]; in test [2]) were 0% and 13.8%, respectively. The inhibition of growth at 100 µg/mL with Echinochloa crus-galli [3] came out at 12.6%; in test [4], 42.7%.
Taken in the same sequence, the figures for `O=C(N/N=C\c1ccc(Cl)cc1)c1cc2c(cn1)[nH]c1ccccc12` were 0%, 18%, 0% and 47.3%.
The corresponding values for `Cc1nc(C(=O)N/N=C\c2ccccc2)cc2c1[nH]c1ccccc12` are 21.9%, 37.2%, 51.5% and 87%.
Take `O=C(N/N=C\c1ccco1)c1cc2c(cn1)[nH]c1ccccc12`: the figures for the inhibition of growth at 10 µg/mL (in the test with Echinochloa crus-galli [1]; in test [2]) were 0% and 2.59%, respectively. Also, the inhibition of growth at 100 µg/mL in the test on Echinochloa crus-galli [3] is 0%; in test [4] it was 17.9%.
With `O=C(N/N=C\c1ccccc1O)c1cc2c(cn1)[nH]c1ccccc12`, the inhibition of growth at 10 µg/mL came out at 18.1% in the test on Echinochloa crus-galli [1] and 19.4% in test [2]. The inhibition of growth at 100 µg/mL in the test with Echinochloa crus-galli [3] is 47.6%; in test [4] it was 50.1%.
The corresponding values for `O=C(N/N=C\c1ccc(C(F)(F)F)cc1)c1cc2c([nH]c3ccccc32)c(-c2ccc(C(F)(F)F)cc2)n1` are 9.76%, 35.4%, 35.7% and 76.5%.
Taken in the same sequence, the figures for `COc1cc(/C=N\NC(=O)c2cc3c(cn2)[nH]c2ccccc23)cc(OC)c1OC` were 15.1%, 16.3%, 37.1% and 58.4%.
The corresponding values for `COc1ccc2c(c1)[nH]c1c(C)nccc12` [HARMINE] are 10.8%, 20.2%, 32.5% and 53.7%.
Take `O=C(N/N=C\Nc1ccc(C(F)(F)F)cc1)C1Cc2c([nH]c3ccccc23)CN1` (stereo not drawn): the inhibition of growth at 10 µg/mL (in the test on Echinochloa crus-galli [1]; in test [2]) was 0% each time. Further, the results for the inhibition of growth at 100 µg/mL (in the test with Echinochloa crus-galli [3]; in test [4]) were 0% and 16.4%, respectively.
In the case of `COc1ccc(/C=N\NC(=O)c2cc3c(cn2)[nH]c2ccccc23)cc1`, the inhibition of growth at 10 µg/mL came to 17.5% with Echinochloa crus-galli [1] and 24.7% in test [2]. For the same molecule, the inhibition of growth at 100 µg/mL in the test with Echinochloa crus-galli [3] is 29.6%; in test [4], 71.6%.
Taken in the same sequence, the figures for `O=C(N/N=C\c1ccc([N+](=O)[O-])cc1)c1cc2c(cn1)[nH]c1ccccc12` were 24.6%, 30.9%, 43.2% and 85.4%.
With `O=C(N/N=C\c1ccc(C(F)(F)F)cc1)c1cc2c([nH]c3ccccc32)c(-c2ccccc2)n1`, the inhibition of growth at 10 µg/mL in the test with Echinochloa crus-galli [1] came out at 27.9%; in test [2], 57.9%. The figures for the inhibition of growth at 100 µg/mL (in the test with Echinochloa crus-galli [3]; in test [4]) were 60.3% and 100%, respectively. For the same molecule, the half-maximal effective concentration (EC50) (in test [5]; with Echinochloa crus-galli [6]) was 14.2 µM each time.
As for `O=C(NN=C(c1ccccc1)c1ccccc1)c1cc2c(cn1)[nH]c1ccccc12`, the inhibition of growth at 10 µg/mL (in the test on Echinochloa crus-galli [1]; in test [2]) was 0% in each case. Besides, the figures for the inhibition of growth at 100 µg/mL (in the test on Echinochloa crus-galli [3]; in test [4]) were 0% and 10.5%, respectively.
As for `COc1cc(/C=N\NC(=O)c2cc3c(cn2)[nH]c2ccccc23)ccc1O`, the inhibition of growth at 10 µg/mL in the test on Echinochloa crus-galli [1] came to 13.3%; in test [2], 27.4%. Also, the results for the inhibition of growth at 100 µg/mL (in the test with Echinochloa crus-galli [3]; in test [4]) were 33% and 63.2%, respectively.
With `O=C(O)COc1ccc(Cl)cc1Cl` [2,4-DICHLOROPHENOXYACETIC ACID], the inhibition of growth at 10 µg/mL in the test on Echinochloa crus-galli [1] was 100%. The inhibition of growth at 100 µg/mL (in the test on Echinochloa crus-galli [3]; in test [4]) was 100% each time.
Consider `COc1cc(/C=N\NC(=O)C2Cc3c([nH]c4ccccc34)CN2)cc(OC)c1OC` (stereo not drawn), for which the inhibition of growth at 10 µg/mL in the test on Echinochloa crus-galli [1] was determined as 2.51%; in test [2] it was 5.28%. For the same molecule, the inhibition of growth at 100 µg/mL in the test with Echinochloa crus-galli [3] was determined as 23.8%; in test [4], 33.5%.

A word on the EC50: it is the concentration at which the effect is half-maximal. A higher EC50 goes with a need for much substance.

The values above are taken from ChEMBL document CHEMBL3046667, “Synthesis and herbicidal activity evaluation of novel β-carboline derivatives” (Molecules, 2012).
